Like-named read-outs stand apart in the source and are kept apart here.
Experiments:
P‐gp [1] = target: T1, P‐gp (Homo sapiens, UniProt P08183); assay: In vitro transporter substrate assessment; format: in vitro ADME
CYP2B6 [2] = target: CYP2B6 (Homo sapiens, UniProt P20813); format: in vitro ADME; conditions: in vitro
CYP3A [3] = format: in vitro ADME; conditions: in vitro
[4] = target: breast cancer resistance protein (Homo sapiens, UniProt Q9UNQ0); assay: In vitro transporter inhibition; format: in vitro ADME
[5] = Phase 1 DDI study 004 part B: midazolam; conditions: clinically relevant concentrations, daily dosing up to 10 mg
CYP2C19 = CYP2C19 (Homo sapiens, UniProt P33261); assay: In vitro CYP inhibition; format: in vitro ADME
Chain of CYP2C19 (P33261 whole entry): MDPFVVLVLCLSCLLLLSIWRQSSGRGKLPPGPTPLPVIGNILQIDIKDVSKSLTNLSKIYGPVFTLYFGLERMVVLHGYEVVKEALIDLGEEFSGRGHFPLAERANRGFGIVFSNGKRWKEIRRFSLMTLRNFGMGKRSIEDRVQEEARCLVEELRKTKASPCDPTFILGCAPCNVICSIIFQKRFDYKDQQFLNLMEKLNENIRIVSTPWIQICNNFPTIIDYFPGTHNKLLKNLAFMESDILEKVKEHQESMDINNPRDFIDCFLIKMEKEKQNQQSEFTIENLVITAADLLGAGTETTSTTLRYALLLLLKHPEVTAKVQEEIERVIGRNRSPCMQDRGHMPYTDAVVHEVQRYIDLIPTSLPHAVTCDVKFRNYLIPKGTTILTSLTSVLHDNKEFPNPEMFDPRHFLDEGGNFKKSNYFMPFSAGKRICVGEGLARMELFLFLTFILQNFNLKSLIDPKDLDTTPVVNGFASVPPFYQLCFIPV

P‐gp [6] = target: T1, P‐gp; assay: In vitro transporter inhibition; format: in vitro ADME
OATP1B3 = OATP1B3 (Homo sapiens, UniProt Q9NPD5); assay: In vitro transporter substrate assessment; format: in vitro ADME
bile salt export pump = bile salt export pump (Homo sapiens, UniProt O95342); assay: In vitro transporter inhibition; format: in vitro ADME
[7] = Safety assessments in phase 1 DDI studies 004 and 012; format: in vivo, human
Method in brief: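 Two open-label single-site phase 1 studies in healthy adults, morning dosing. Test compound 10 mg was given alone and with a strong CYP3A inhibitor (200 mg) or inducer (600 mg) daily for 20 days, or with a moderate CYP3A inhibitor (400 mg, then 200 mg daily). It was also given daily for 13 days around CYP3A/CYP2B6 probe substrates. All treatment-emergent and serious AEs were recorded, with serum chemistry, hematology and urinalysis.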

OAT1 = OAT1 (Homo sapiens, UniProt Q4U2R8); assay: In vitro transporter inhibition; format: in vitro ADME
CYP2A6 = CYP2A6 (Homo sapiens, UniProt P11509); assay: In vitro CYP inhibition; format: in vitro ADME
Chain of CYP2A6 (P11509 whole entry): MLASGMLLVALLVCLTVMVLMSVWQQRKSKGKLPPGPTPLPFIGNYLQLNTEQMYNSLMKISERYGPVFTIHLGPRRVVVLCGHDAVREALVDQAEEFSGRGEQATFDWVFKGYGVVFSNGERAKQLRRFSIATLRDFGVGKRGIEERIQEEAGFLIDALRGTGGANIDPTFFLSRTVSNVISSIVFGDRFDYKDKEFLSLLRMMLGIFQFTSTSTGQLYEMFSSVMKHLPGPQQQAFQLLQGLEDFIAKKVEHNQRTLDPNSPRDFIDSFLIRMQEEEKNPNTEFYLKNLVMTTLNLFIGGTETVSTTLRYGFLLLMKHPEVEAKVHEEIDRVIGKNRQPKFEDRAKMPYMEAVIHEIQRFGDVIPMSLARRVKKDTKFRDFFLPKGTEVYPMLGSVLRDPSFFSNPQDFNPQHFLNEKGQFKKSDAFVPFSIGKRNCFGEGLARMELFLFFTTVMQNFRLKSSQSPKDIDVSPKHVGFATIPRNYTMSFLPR

OCT2 = OCT2 (Homo sapiens, UniProt O15244); assay: In vitro transporter inhibition; format: in vitro ADME
Chain of OCT2 (O15244 whole entry): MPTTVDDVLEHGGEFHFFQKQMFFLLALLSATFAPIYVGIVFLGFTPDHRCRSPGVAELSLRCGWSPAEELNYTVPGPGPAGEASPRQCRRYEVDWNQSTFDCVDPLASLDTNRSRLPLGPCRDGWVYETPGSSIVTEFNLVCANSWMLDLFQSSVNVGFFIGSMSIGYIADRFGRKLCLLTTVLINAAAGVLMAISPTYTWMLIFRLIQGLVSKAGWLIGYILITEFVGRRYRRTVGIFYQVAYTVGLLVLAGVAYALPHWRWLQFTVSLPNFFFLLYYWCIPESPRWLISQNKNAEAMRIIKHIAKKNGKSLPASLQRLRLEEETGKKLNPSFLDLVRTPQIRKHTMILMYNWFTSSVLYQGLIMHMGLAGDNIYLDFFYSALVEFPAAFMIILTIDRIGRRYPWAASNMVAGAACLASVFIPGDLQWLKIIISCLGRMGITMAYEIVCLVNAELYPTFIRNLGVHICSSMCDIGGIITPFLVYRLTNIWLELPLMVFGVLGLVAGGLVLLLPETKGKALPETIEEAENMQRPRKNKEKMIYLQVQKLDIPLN

CYP2B6 [8] = format: in vitro ADME; conditions: in vitro
CYP2E1 = CYP2E1 (Homo sapiens, UniProt P05181); assay: In vitro CYP inhibition; format: in vitro ADME
Chain of CYP2E1 (P05181 whole entry): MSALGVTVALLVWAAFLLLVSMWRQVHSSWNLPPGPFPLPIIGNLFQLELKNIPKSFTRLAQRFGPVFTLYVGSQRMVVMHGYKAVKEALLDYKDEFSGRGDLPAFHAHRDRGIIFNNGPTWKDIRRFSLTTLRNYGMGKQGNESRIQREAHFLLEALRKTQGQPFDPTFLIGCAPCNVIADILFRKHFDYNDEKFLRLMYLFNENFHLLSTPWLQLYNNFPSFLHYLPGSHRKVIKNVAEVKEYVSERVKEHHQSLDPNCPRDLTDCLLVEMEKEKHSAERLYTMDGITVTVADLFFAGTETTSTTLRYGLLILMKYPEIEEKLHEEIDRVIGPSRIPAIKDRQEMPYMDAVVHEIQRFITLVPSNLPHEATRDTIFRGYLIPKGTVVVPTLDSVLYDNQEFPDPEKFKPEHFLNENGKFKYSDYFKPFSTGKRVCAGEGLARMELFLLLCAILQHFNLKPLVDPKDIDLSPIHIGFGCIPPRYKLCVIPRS

OATP1B1 [9] = target: T2, OATP1B1 (Homo sapiens, UniProt Q9Y6L6); assay: In vitro transporter substrate assessment; format: in vitro ADME
T2 sequence (Q9Y6L6 whole entry): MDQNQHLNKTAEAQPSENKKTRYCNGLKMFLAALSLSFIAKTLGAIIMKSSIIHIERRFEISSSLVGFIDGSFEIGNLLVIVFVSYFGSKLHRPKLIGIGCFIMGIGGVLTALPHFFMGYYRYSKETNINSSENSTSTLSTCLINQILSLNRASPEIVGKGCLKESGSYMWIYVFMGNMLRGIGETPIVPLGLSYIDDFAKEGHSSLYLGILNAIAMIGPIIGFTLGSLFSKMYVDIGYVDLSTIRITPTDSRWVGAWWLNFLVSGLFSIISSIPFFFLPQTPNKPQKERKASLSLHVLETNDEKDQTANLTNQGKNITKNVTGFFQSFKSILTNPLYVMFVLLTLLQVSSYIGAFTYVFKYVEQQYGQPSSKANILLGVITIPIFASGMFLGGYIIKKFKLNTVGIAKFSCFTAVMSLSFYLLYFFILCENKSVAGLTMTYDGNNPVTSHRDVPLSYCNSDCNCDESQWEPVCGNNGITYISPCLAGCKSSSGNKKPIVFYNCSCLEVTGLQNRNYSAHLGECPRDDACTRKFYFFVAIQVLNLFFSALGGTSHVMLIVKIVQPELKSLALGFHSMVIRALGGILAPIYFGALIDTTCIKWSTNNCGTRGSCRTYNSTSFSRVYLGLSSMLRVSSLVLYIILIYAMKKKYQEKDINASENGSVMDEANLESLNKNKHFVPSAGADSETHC

CYP3A [10] = assay: in vitro; format: in vitro ADME
CYP3A [11] = format: in vitro ADME; conditions: in vitro metabolism studies; unpublished data
CYP2C9 = CYP2C9 (Homo sapiens, UniProt P11712); assay: In vitro CYP inhibition; format: in vitro ADME
Chain of CYP2C9 (P11712 whole entry): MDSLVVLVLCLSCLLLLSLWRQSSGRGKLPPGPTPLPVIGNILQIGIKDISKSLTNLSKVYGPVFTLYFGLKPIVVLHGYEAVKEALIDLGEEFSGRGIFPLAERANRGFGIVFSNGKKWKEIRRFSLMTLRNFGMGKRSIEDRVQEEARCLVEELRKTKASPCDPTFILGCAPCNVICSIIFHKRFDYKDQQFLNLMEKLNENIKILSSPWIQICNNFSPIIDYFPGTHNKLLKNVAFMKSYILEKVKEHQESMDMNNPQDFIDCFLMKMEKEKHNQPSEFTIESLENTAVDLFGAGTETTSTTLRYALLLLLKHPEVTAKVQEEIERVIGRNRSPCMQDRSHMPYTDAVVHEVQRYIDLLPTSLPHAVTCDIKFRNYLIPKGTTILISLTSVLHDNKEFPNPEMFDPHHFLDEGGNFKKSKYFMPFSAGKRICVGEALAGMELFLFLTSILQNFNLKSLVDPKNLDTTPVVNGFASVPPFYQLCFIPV

[12] = Phase 1 DDI study 004 part A: lemborexant plasma PK with/without rifampin; format: in vivo, human
CYP1A2 = CYP1A2 (Homo sapiens, UniProt P05177); assay: In vitro CYP inhibition; format: in vitro ADME
[13] = both phase 3 studies; cited from earlier work
CYP2C8 = CYP2C8 (Homo sapiens, UniProt P10632); assay: In vitro CYP inhibition; format: in vitro ADME
[14] = Phase 1 DDI study 004 part A: lemborexant plasma PK with/without itraconazole; format: in vivo, human
CYP2D6 = CYP2D6 (Homo sapiens, UniProt P10635); assay: In vitro CYP inhibition; format: in vitro ADME
Chain of CYP2D6 (P10635 whole entry): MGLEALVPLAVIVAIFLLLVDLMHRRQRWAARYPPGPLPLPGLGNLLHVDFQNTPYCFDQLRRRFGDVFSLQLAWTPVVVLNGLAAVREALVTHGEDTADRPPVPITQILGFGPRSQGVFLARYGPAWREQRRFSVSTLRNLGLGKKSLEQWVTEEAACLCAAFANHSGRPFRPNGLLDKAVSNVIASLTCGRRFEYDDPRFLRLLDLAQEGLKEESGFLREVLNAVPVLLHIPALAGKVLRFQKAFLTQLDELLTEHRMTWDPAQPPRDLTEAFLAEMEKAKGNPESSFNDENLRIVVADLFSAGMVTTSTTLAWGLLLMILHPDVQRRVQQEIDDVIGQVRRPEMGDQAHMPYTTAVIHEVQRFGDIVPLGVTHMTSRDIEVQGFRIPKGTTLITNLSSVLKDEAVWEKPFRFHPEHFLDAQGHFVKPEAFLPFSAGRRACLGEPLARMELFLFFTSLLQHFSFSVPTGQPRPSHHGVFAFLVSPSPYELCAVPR

OATP1B1 [15] = target: T2, OATP1B1; assay: In vitro transporter inhibition; format: in vitro ADME
BCRP = BCRP (Homo sapiens, UniProt Q9UNQ0); assay: In vitro transporter substrate assessment; format: in vitro ADME
MATE2‐K = MATE2‐K (Homo sapiens, UniProt Q86VL8); assay: In vitro transporter inhibition; format: in vitro ADME
[16] = Phase 1 DDI study 012: lemborexant plasma PK with/without fluconazole; format: in vivo, human; conditions: for AUC: human, plasma
[17] = rifampin cohort, N = 15, lemborexant alone days 1‐14, with rifampin days 22‐35
[18] = lemborexant + rifampin / lemborexant alone
[19] = coadministration with itraconazole
[20] = lemborexant + itraconazole / lemborexant alone
[21] = coadministration with fluconazole
[22] = lemborexant + fluconazole / lemborexant alone

T1 sequence (P08183 whole entry): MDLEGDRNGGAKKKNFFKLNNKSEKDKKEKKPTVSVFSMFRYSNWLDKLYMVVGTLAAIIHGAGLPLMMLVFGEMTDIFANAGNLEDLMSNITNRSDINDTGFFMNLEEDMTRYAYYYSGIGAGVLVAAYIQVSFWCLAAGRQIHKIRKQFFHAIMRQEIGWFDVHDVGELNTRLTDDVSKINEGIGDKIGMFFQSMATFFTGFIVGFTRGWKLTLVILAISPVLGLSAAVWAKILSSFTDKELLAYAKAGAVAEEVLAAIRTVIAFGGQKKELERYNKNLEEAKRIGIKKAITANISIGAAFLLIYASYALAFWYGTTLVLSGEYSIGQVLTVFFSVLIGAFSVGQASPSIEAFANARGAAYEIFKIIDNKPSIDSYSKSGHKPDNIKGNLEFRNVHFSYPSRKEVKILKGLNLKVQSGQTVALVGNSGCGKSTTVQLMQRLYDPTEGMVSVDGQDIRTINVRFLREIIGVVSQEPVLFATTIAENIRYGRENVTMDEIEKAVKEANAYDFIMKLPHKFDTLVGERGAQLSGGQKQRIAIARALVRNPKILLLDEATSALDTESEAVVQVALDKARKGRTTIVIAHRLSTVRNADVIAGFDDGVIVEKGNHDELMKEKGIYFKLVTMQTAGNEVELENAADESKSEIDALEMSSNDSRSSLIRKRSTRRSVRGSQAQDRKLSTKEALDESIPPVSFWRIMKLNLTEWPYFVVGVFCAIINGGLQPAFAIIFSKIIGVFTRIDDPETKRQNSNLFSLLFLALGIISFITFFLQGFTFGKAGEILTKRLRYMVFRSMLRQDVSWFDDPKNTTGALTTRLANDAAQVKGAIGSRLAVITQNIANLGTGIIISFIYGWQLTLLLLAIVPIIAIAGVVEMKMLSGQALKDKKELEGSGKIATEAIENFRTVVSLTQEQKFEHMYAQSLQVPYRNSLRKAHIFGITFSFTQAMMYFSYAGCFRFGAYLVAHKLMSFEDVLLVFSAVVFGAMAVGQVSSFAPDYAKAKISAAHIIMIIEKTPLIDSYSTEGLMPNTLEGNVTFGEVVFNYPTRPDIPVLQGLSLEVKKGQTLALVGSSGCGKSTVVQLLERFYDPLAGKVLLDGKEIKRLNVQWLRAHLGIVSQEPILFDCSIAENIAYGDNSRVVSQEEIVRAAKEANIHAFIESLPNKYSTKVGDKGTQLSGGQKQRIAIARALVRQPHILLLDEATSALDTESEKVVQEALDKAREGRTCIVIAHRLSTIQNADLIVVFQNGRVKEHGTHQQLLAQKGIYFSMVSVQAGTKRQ

In the case of `Cc1ncc(OC[C@@]2(c3cccc(F)c3)C[C@H]2C(=O)Nc2ccc(F)cn2)c(C)n1` [Lemborexant, (1R,2S)‐2‐{[(2,4‐dimethylpyrimidin‐5‐yl)oxy]methyl}‐2‐(3‐fluorophenyl)‐N‐(5‐fluoropyridin‐2‐yl)cyclopropanecarboxamide], the “substrate of P‐gp” value (P‐gp [1]) is reported as “potential poor substrate”, the “inhibition of CYP2B6” value (CYP2B6 [2]) is reported as “do not inhibit” and the “induction of CYP3A” value (CYP3A [3]) is reported as “have the potential to induce”. The “inhibition of breast cancer resistance protein” value [4] was “do not inhibit”, the “clinical effect on CYP2B6” value [5] was “has the potential to induce CYP2B6” and the “inhibition of CYP2C19” value (CYP2C19) was “do not inhibit”. The “inhibition of P‐gp” value (P‐gp [6]) was “do not inhibit”, the “substrate of OATP1B3” value (OATP1B3) was “neither lemborexant nor M10 was a substrate” and the “inhibition of bile salt export pump” value (bile salt export pump) was “do not inhibit”. The “subjects who experienced sleep paralysis” value ([7]; across the phase 1 studies) was 4 subjects, the “time of sleep paralysis after lemborexant dosing” value ([7]; all cases) was ≤ 1 h and the “severity of sleep paralysis” value ([7]; all cases, resolved, no discontinuation) was “mild”. For the same compound, the “changes in laboratory values, vital signs, electrocardiograms, or physical examination findings” value ([7]; phase 1 DDI studies) was “no clinically important changes”, the tolerability ([7]; phase 1 studies) was “generally well tolerated” and the AEs [7, 17] was 4 (26.7) n (%). For the same compound, the “AEs leading to study discontinuation” value [7, 17] was 0 n (%), the “AEs, Mild” value [7, 17] was 4 (26.7) n (%) and the “AEs, Moderate” value [7, 17] was 0 n (%). For the same compound, the “AEs, Severe” value [7, 17] was 0 n (%), the Death [7, 17] was 0 n (%) and the SAEs [7, 17] was 0 n (%). For the same compound, the “Treatment‐related AEs” value [7, 17] was 2 (13.3) n (%), the “inhibition of OAT1” value (OAT1) was “do not inhibit” and the “inhibition of CYP2A6” value (CYP2A6) was “do not inhibit”. The “inhibition of OCT2” value (OCT2) was “do not inhibit”, the “induction of CYP2B6” value (CYP2B6 [8]) was “have the potential to induce” and the “inhibition of CYP2E1” value (CYP2E1) was “do not inhibit”. For the same compound, the “substrate of OATP1B1” value (OATP1B1 [9]) was “neither lemborexant nor M10 was a substrate”, the KI (inactivation) (CYP3A [10]) was 25.2 µM and the inhibition at 30 μmol/L (CYP3A [10]) was 61.5%. The kinact (CYP3A [10]) was 0.000838 s⁻¹, the metabolic pathway (CYP3A [11]) was “predominantly metabolized by the cytochrome P450 3A (CYP3A) pathway” and the “inhibition of CYP2C9” value (CYP2C9) was “do not inhibit”. For the same compound, the “decrease in lemborexant AUC0‐inf” value ([12]; coadministration with rifampin) was > 90%, the “decrease in lemborexant Cmax” value ([12]; coadministration with rifampin) was > 90% and the half-life ([12]; human, plasma, 10 mg) was 2740 min. It also gave an AUC ([12]; human, plasma, 10 mg, AUC0‐inf, Geometric LSM, lemborexant 10 mg alone, n = 15, rifampin cohort) of 389 ng·h/mL, an AUC ([12]; human, plasma, 10 mg, AUC0‐inf, Mean (SD), lemborexant 10 mg alone, rifampin cohort) of 428 ng·h/mL and an AUC ([12]; human, plasma, 10 mg, AUC0‐t, Mean (SD), lemborexant 10 mg alone, rifampin cohort) of 409 ng·h/mL. It also gave a Cmax ([12]; human, plasma, 10 mg, Geometric LSM, lemborexant 10 mg alone, n = 15, rifampin cohort) of 55.5 ng/mL, a Cmax ([12]; human, plasma, 10 mg, Mean (SD), lemborexant 10 mg alone, rifampin cohort) of 58.9 ng/mL and an AUC ([12]; human, plasma, AUC0‐inf, Geometric LSM, lemborexant 10 mg + rifampin 600 mg, n = 9) of 13.4 ng·h/mL. It also gave an AUC ([12]; human, plasma, AUC0‐inf, Mean (SD), lemborexant 10 mg + rifampin 600 mg) of 15.8 ng·h/mL, an AUC ([12]; human, plasma, AUC0‐t, Geometric LSM, lemborexant 10 mg + rifampin 600 mg once daily, n = 15) of 12.3 ng·h/mL and an AUC ([12]; human, plasma, AUC0‐t, Mean (SD), lemborexant 10 mg + rifampin 600 mg) of 13.5 ng·h/mL. For the same compound, the Cmax ([12]; human, plasma, Geometric LSM, lemborexant 10 mg + rifampin 600 mg, n = 15) was 4.7 ng/mL, the Cmax ([12]; human, plasma, Mean (SD), lemborexant 10 mg + rifampin 600 mg) was 5.3 ng/mL and the “AUC0‐inf, Geometric Mean Ratio (90%CI)” value [12, 18] was 0.034 (0.026‐0.045). The “AUC0‐t, Geometric Mean Ratio (90%CI)” value [12, 18] was 0.033 (0.027‐0.040), the “Cmax, Geometric Mean Ratio (90%CI)” value [12, 18] was 0.085 (0.067‐0.107) and the “inhibition of CYP1A2” value (CYP1A2) was “do not inhibit”. The tolerability [13] was “well tolerated”, the “inhibition of CYP2C8” value (CYP2C8) was “do not inhibit” and the “increase in lemborexant AUC0–inf” value [14, 19] was 3.7 fold. The “increase in lemborexant Cmax” value [14, 19] was 1.4 fold, the half-life ([14]; human, plasma, 10 mg) was 2.27 days and the AUC ([14]; human, plasma, 10 mg, AUC0‐inf, Geometric LSM, lemborexant 10 mg alone, n = 15, itraconazole cohort) was 433 ng·h/mL. It also gave an AUC ([14]; human, plasma, 10 mg, AUC0‐inf, Mean (SD), lemborexant 10 mg alone, itraconazole cohort) of 464 ng·h/mL, an AUC ([14]; human, plasma, 10 mg, AUC0‐t, Mean (SD), lemborexant 10 mg alone, itraconazole cohort) of 437 ng·h/mL and an AUC ([14]; human, plasma, AUC0‐inf, Geometric LSM, lemborexant 10 mg + itraconazole 200 mg, n = 11) of 1600 ng·h/mL. For the same compound, the AUC ([14]; human, plasma, AUC0‐inf, Mean (SD), lemborexant 10 mg + itraconazole 200 mg) was 1640 ng·h/mL, the AUC ([14]; human, plasma, AUC0‐t, Geometric LSM, lemborexant 10 mg + itraconazole 200 mg once daily, n = 14) was 1480 ng·h/mL and the AUC ([14]; human, plasma, AUC0‐t, Mean (SD), lemborexant 10 mg + itraconazole 200 mg) was 1540 ng·h/mL. For the same compound, the Cmax ([14]; human, plasma, Cmax, Mean (SD), lemborexant 10 mg + itraconazole 200 mg) was 75 ng/mL, the “AUC0‐inf, Geometric Mean Ratio (90%CI)” value [14, 20] was 3.702 (3.183‐4.306) and the “AUC0‐t, Geometric Mean Ratio (90%CI)” value [14, 20] was 3.605 (3.122‐4.162). For the same compound, the “Cmax, Geometric Mean Ratio (90%CI)” value [14, 20] was 1.360 (1.181‐1.567), the “inhibition of CYP2D6” value (CYP2D6) was “do not inhibit” and the “inhibition of OATP1B1” value (OATP1B1 [15]) was “do not inhibit”. For the same compound, the “substrate of BCRP” value (BCRP) was “neither lemborexant nor M10 was a substrate”, the “inhibition of MATE2‐K” value (MATE2‐K) was “do not inhibit” and the “increase in lemborexant AUC0–inf” value [16, 21] was ~4 fold. The “increase in lemborexant Cmax” value [16, 21] was 1.6 fold, the AUC ([16]; AUC0‐inf, Geometric LSM, lemborexant 10 mg + fluconazole 200 mg, n = 12) was 1560 ng·h/mL and the AUC ([16]; AUC0‐inf, Mean (SD), lemborexant 10 mg + fluconazole 200 mg) was 1540 ng·h/mL. For the same compound, the AUC ([16]; AUC0‐t, Geometric LSM, lemborexant 10 mg + fluconazole 200 mg once daily, n = 14) was 1330 ng·h/mL, the AUC ([16]; AUC0‐t, Mean (SD), lemborexant 10 mg + fluconazole 200 mg) was 1360 ng·h/mL and the “AUC0‐inf, Geometric Mean Ratio (90%CI)” value [16, 22] was 4.175 (3.828‐4.553). For the same compound, the “AUC0‐t, Geometric Mean Ratio (90%CI)” value [16, 22] was 3.759 (3.486‐4.053) and the “Cmax, Geometric Mean Ratio (90%CI)” value [16, 22] was 1.622 (1.336‐1.969).
